Experimental data reported in ChEMBL document CHEMBL2046381, “Defining the mechanism of action and enzymatic selectivity of psammaplin A against its epigenetic targets” (J Med Chem, 2012).
Activity calls are given as the source filed them.

Assays:
[1] = biological target: T1, Histone deacetylase-like amidohydrolase (Alcaligenes sp. (strain DSM 11172) (Bordetella sp. (strain FB188))) (UniProt Q70I53); test: Inhibition of Bordetella sp. (strain FB188) N-terminus His-tagged HDAH expressed in Escherichia coli BL21 (DE3) up to 100 uM; settings: Alcaligenaceae bacterium FB188
T1 sequence (whole entry): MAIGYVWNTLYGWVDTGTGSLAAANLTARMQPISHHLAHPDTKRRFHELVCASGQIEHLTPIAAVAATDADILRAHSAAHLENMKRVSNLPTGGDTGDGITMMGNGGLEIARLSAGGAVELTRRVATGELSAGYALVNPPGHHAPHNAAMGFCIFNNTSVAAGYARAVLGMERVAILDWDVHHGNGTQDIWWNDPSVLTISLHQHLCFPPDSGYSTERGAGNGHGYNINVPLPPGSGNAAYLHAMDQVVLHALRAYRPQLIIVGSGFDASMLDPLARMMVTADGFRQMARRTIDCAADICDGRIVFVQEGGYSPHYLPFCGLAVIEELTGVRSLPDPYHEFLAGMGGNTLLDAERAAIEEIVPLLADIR
How it was run: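 Recombinant N-terminal His6-tagged HDAH from Bordetella strain FB188, expressed in E. coli BL21, purified on zinc-loaded His-Trap column, eluted with 500 mM imidazole, dialyzed into assay buffer (>98% pure by SDS-PAGE). Tested directly against compounds; thiols generated in situ from disulfides with TCEP.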

[2] = biological target: T2, Protein deacetylase HDAC6 (Homo sapiens, UniProt Q9UBN7); test: Inhibition of human recombinant HDAC6 using Boc-lys(Ac)-AMC as substrate preincubated for 20 mins with substrate measured after 60 mins by fluorescence analysis
T2 sequence (Q9UBN7 whole entry): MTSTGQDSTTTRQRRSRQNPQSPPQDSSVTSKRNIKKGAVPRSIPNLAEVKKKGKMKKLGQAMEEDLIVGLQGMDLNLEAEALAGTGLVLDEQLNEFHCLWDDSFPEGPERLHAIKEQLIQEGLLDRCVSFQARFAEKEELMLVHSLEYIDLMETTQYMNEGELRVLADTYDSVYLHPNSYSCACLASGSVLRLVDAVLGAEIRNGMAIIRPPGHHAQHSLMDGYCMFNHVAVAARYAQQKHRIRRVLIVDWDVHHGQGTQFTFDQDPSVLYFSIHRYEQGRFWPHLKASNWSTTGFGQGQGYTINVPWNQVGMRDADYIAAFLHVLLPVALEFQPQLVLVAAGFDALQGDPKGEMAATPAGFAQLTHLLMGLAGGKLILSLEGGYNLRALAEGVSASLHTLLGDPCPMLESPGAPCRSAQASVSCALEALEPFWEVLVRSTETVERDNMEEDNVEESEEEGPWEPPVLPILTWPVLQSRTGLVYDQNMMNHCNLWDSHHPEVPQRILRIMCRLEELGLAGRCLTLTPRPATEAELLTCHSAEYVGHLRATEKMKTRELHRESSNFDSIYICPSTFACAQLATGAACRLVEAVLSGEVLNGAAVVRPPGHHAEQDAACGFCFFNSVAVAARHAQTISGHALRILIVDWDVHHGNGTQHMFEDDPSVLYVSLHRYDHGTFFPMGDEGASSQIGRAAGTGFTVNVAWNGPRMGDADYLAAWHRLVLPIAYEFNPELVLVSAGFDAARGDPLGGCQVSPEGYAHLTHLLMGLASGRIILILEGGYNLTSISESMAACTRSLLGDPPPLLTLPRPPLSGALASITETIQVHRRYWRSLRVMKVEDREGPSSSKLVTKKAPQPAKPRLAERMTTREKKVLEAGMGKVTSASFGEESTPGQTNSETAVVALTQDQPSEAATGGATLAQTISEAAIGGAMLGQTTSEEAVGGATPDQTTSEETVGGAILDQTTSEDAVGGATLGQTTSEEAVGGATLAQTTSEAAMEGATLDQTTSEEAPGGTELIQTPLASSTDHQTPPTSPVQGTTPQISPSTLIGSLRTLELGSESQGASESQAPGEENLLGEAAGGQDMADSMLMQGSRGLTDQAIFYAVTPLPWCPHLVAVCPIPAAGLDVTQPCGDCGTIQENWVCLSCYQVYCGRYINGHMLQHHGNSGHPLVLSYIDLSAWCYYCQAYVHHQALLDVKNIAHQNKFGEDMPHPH

[3] = biological target: Histone deacetylase 1 (Homo sapiens, UniProt Q13547); test: Inhibition of human recombinant HDAC1 using Boc-lys(Ac)-AMC as substrate preincubated for 20 mins with substrate measured after 60 mins by fluorescence analysis
[4] = biological target: DNA (cytosine-5)-methyltransferase 1 (Homo sapiens, UniProt P26358); test: Inhibition of full length N-terminal His6-tagged human DNMT1 at 120 uM after 1 hr by fluorescence analysis
How it was run: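 Baculovirus-expressed DNMT1 (80 nM final) with SAM (10 μM final) and hemimethylated hairpin oligo (125 nM final) in MOPS buffer pH 6.5 with 1 mM DTT, 1 h room temperature. Stopped with Gla1 plus 125 μM SAH, developed 7 h; fluorescence Ex 485/Em 520 nm. Thiols made in situ by TCEP reduction; no SAM as full-inhibition control.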

[5] = test system: A549; test: Growth inhibition of human A549 cells after 96 hrs by sulphorhodamine B assay; type: functional; settings: A549, 96 h
How it was run: (§1)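 SRB growth assay; MCF7 and WI38 seeded 4000 cells/well, A549 2000 cells/well, attached overnight, then exposed to freshly made drug solutions (0.1 to 50 μM) for 96 h. Fixed with cold 10% TCA, stained with 0.4% SRB; absorbance at 540 nm as percent of untreated control, IC50 from mean absorbance.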

[6] = test system: MCF7; test: Growth inhibition of human MCF7 cells after 96 hrs by sulphorhodamine B assay; type: functional; settings: MCF7, 96 h; how it was run: as §1

Chain of Histone deacetylase 1 (Q13547 whole entry): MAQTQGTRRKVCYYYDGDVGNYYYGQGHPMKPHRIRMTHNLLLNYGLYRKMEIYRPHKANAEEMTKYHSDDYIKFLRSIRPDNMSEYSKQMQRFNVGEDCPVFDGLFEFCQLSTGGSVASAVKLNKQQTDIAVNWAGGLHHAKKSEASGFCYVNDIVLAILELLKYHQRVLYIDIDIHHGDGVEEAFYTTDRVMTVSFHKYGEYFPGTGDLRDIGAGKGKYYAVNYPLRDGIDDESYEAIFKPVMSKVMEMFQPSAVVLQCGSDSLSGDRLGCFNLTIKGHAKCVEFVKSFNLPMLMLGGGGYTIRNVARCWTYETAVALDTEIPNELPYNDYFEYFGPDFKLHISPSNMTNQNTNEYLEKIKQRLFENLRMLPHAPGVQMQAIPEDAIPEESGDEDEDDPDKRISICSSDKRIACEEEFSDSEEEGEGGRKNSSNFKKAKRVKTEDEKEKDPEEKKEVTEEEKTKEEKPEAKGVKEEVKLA
Chain of DNA (cytosine-5)-methyltransferase 1 (P26358 whole entry): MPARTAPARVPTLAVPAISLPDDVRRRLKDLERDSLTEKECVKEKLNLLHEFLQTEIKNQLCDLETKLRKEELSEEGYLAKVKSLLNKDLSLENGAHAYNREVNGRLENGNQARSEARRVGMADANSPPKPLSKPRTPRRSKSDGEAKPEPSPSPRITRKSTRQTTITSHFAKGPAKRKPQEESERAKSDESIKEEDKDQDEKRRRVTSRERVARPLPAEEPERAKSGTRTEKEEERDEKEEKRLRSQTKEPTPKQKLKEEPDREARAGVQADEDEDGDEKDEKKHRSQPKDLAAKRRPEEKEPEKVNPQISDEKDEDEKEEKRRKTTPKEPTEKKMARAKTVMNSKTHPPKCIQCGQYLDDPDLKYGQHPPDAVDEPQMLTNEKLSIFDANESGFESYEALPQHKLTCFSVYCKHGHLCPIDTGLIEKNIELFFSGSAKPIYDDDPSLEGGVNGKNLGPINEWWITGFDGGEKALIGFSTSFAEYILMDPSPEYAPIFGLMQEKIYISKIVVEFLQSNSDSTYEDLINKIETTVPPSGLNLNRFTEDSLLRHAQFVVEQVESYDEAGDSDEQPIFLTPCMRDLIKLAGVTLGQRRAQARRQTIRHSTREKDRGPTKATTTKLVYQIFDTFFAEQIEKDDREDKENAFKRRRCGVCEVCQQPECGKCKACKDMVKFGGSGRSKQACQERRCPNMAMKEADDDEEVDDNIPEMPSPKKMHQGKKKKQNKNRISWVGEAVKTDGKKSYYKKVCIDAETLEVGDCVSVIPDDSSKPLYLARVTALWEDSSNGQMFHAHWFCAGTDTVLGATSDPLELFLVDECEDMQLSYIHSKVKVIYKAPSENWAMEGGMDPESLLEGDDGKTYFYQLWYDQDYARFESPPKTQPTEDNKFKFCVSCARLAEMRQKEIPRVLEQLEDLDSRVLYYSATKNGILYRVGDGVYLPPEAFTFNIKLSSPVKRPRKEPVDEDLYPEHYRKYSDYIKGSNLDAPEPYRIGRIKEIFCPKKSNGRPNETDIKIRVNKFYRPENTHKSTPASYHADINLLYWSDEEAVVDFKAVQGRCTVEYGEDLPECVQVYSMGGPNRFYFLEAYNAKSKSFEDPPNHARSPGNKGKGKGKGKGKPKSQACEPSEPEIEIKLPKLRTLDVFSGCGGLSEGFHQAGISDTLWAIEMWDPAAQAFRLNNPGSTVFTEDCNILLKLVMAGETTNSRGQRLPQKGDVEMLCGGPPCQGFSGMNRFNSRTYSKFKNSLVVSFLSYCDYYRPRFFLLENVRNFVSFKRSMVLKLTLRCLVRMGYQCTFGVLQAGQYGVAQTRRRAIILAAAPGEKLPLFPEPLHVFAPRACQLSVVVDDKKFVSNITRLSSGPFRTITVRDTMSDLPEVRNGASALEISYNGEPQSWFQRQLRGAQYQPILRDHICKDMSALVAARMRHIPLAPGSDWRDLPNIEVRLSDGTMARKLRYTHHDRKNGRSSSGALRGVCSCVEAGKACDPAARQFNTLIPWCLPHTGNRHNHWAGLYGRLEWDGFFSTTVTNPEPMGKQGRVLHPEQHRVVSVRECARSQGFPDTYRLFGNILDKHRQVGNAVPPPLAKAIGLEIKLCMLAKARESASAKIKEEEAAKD

Structure (SMILES)	inhibition [1]	IC50 [2] [nM]	IC50 [3] [nM]	inhibition [4]	GI50 [5] [nM]	GI50 [6] [nM]
CSc1ccc(C/C(=N\O)C(=O)NCCSSCCNC(=O)/C(Cc2ccc(SC)c(Br)c2)=N/O)cc1Br	inactive					
O=C(NCCS)/C(Cc1cccc([N+](=O)[O-])c1)=N/O	inactive	1200	1	inactive		
CN(C)c1ccc(C/C(=N\O)C(=O)NCCS)cc1Br	inactive	700	4	inactive		
O=C(NCCCSCCNC(=O)/C(Cc1ccc(O)c(Br)c1)=N/O)/C(Cc1ccc(O)c(Br)c1)=N/O	inactive			inactive		
O=C(NCCS)/C(Cc1ccc(O)cc1)=N/O	inactive	1700	4	inactive		
COc1ccc(CC(=O)C(=O)NCCS)cc1Br	inactive	250	1100			
CSc1ccc(C/C(=N\O)C(=O)NCCSSCCNC(=O)/C(Cc2ccc(SC)cc2)=N/O)cc1	inactive					
COc1ccc(C/C(=N\O)C(=O)NCCSC)cc1Br		> 50000	23300			
CSCCNC(=O)C(=O)Cc1ccc(O)c(Br)c1	inactive	30000	7300		> 50000	18300
COc1ccc(C/C(=N\O)C(=O)NCCS)cc1I	inactive	240	1	inactive		
COc1ccc(C/C(=N\N)C(=O)NCCS)cc1Br	inactive	320	6			
COc1ccc(C/C(=N\O)C(=O)NCCSSCCNC(=O)/C(Cc2ccc(OC)c(I)c2)=N/O)cc1I	inactive					
COc1ccc(CC(=O)C(=O)NCCSSCCNC(=O)C(=O)Cc2ccc(OC)c(Br)c2)cc1Br	inactive	8000	9000			
O=C(CCc1ccc(O)c(Br)c1)NCCSSCCNC(=O)CCc1ccc(O)c(Br)c1	inactive	20200	> 50000			
O=C(NCCSSCCNC(=O)/C(Cc1ccc(F)cc1)=N/O)/C(Cc1ccc(F)cc1)=N/O	inactive					
COc1cc(C/C(=N\O)C(=O)NCCS)cc(I)c1OC	inactive	270	1	inactive		
O=C(NCCS)/C(Cc1ccc(F)cc1)=N/O	inactive	2900	7	inactive		
CN(C)c1ccc(C/C(=N\O)C(=O)NCCSSCCNC(=O)/C(Cc2ccc(N(C)C)cc2)=N/O)cc1	inactive					
CN(C)c1ccc(C/C(=N\O)C(=O)NCCSSCCNC(=O)/C(Cc2ccc(N(C)C)c(Br)c2)=N/O)cc1Br	inactive					
O=C(NCCSSCCNC(=O)/C(Cc1cc(Br)c(O)c(Br)c1)=N/O)/C(Cc1cc(Br)c(O)c(Br)c1)=N/O	inactive					
N/N=C(\Cc1ccc(O)c(Br)c1)C(=O)NCCSSCCNC(=O)/C(Cc1ccc(O)c(Br)c1)=N/N	inactive	5000	6100		18800	3810

Structure (SMILES)	inhibition [1]	IC50 [2] [nM]	IC50 [3] [nM]	inhibition [4]	GI50 [5] [nM]	GI50 [6] [nM]
COc1ccc(C/C(=N\N)C(=O)NCCSSCCNC(=O)/C(Cc2ccc(OC)c(Br)c2)=N/N)cc1Br	inactive	> 50000	3000			
COc1ccc(C/C(=N\O)C(=O)NCCS)cc1OC	inactive	2700	3	inactive		
CSc1ccc(C/C(=N\O)C(=O)NCCS)cc1	inactive	1300	2	inactive		
O=C(NCCSSCCNC(=O)/C(Cc1ccc(O)cc1)=N/O)/C(Cc1ccc(O)cc1)=N/O	inactive					
COc1ccc(C/C(=N\N)C(=O)NCCSC)cc1Br	inactive	> 50000	12600			
COc1cc(C/C(=N\O)C(=O)NCCSSCCNC(=O)/C(Cc2cc(I)c(OC)c(OC)c2)=N/O)cc(I)c1OC	inactive					
CO/N=C(\Cc1ccc(OC)c(Br)c1)C(=O)NCCSC	inactive	> 50000	> 50000			
COc1cc(C/C(=N\O)C(=O)NCCSSCCNC(=O)/C(Cc2ccc(SC)c(OC)c2)=N/O)ccc1SC	inactive					
CN(C)c1ccc(C/C(=N\O)C(=O)NCCS)cc1	inactive	2300	1	inactive		
O=C(NCCS)/C(Cc1cc(Br)cc([N+](=O)[O-])c1)=N/O	inactive	740	5	inactive		
COc1ccc(C/C(=N\O)C(=O)NCCSSCCNC(=O)/C(Cc2ccc(OC)c(Br)c2)=N/O)cc1Br		2000	43			
CSc1ccc(C/C(=N\O)C(=O)NCCS)cc1Br	inactive	190	0.48	inactive		
O=C(NCCSSCCNC(=O)/C(Cc1cccc([N+](=O)[O-])c1)=N/O)/C(Cc1cccc([N+](=O)[O-])c1)=N/O	inactive					
O=C(NCCSSCCNC(=O)/C(Cc1cc(Br)cc([N+](=O)[O-])c1)=N/O)/C(Cc1cc(Br)cc([N+](=O)[O-])c1)=N/O	inactive					
O=C(NCCS)/C(Cc1cc(Br)c(O)c(Br)c1)=N/O	inactive	790	0.2	inactive		
CO/N=C(\Cc1ccc(OC)c(Br)c1)C(=O)NCCS	inactive	2700	15	inactive		
O=C(NCCCCCCNC(=O)/C(Cc1ccc(O)c(Br)c1)=N/O)/C(Cc1ccc(O)c(Br)c1)=N/O	inactive			inactive		
CO/N=C(\Cc1ccc(OC)c(Br)c1)C(=O)NCCSSCCNC(=O)/C(Cc1ccc(OC)c(Br)c1)=N/OC	inactive	> 50000	220			
COc1ccc(C/C(=N\O)C(=O)NCCSSCCNC(=O)/C(Cc2ccc(OC)c(OC)c2)=N/O)cc1OC	inactive					
COc1cc(C/C(=N\O)C(=O)NCCS)ccc1SC	inactive	1400	0.6			
COc1ccc(CC(=O)C(=O)NCCSC)cc1Br	inactive	> 50000	> 50000			
